NF-kB neuron act = activators of NF-kB expression in neurons, primary screen, cell-based, HTS; human neuronal cells, NF-kB reporter expression; active compounds read high; fold change at 12.5 µM; 190,000 tested, 1.6% active; AID 1239, 2008; in the data active means fold change above about 3.3
STAT1 act = STAT1 signaling activators, primary screen, cell-based, HTS, luciferase reporter; NIH 3T3 STAT1-luciferase reporter, IFN-gamma, luminescence; 100% = IFN-gamma alone, no compound; AID 932, 2007; 200,000 tested, 2.6% active; activation (% of control), % at 5.5 µM;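 active means activation above the screen-wide mean activation plus 3 SD, cut at about 130% in these data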
FLuc inh counter = firefly luciferase enzyme inhibitors, primary screen, artefact control for luciferase-based inhibitor screens, biochemical, luminescence, ATPLite. 200,000 tested, 1.5% active. inhibition, % at 10 µM. AID 1006, 2008. 10 min;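 active means inhibition above about 50% when tested at 10 µM, limit read from the data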
Target sequence (P08659 whole entry, looked up): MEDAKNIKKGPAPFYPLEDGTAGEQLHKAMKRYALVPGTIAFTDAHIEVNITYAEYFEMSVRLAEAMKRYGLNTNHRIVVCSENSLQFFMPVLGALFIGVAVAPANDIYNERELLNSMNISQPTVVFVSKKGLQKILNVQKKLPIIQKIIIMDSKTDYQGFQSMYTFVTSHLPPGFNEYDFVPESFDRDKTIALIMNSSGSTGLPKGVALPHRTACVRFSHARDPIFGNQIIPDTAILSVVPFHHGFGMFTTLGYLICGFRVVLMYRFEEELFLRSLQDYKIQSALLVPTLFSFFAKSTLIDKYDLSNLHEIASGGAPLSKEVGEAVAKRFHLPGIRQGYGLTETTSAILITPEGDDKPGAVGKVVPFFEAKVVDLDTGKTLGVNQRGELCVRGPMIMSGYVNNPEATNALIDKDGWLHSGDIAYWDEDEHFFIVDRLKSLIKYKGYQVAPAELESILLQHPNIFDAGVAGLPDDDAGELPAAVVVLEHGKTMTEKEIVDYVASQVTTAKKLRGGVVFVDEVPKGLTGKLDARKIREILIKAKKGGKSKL
FLuc stim CS = FLuc activators, initial screening, artefact control for FLuc-dependent activation tests, biochemical, ATPlite luminescence | 200,000 tested, under 10 active | ATPlite luciferase biochemical, 10 min; 0 = ATP-free wells, 1 = DMSO control | activation factor at 10 µM | Luciferin 4-monooxygenase (Photinus pyralis), P08659;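 active means luciferase activation factor, scaled between plate controls, of at least 2 with compound at 10 µM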
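Material: luciferase plus luciferin reagent, cell-free. Medium: PBS buffer for ATP. Also added: ATP substrate, dispensed from a 10.24 µM working solution in PBS. Doses: test compounds dosed from 2 mM stocks in 100% DMSO. Incubation: 10 min post-reagent at room temperature. Technique: light output (luminescence). Read-out basis: luminescence gain marking luciferase activators.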
APP 5'UTR act = activators of APP 5'UTR luciferase reporter, primary screen, SH-SY5Y cells; SH-SY5Y APP 5'UTR luciferase reporter, luminescence; zero percent = DMSO vehicle wells; activation, % at 2 µM; 190,000 tested, 1% active;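 active means activation above a set limit, based on mean plus 3 SD of controls, cut at about 140% in these data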
STAT1 act conf = STAT1 signaling activators, confirmation, cell-based, HTS, luciferase reporter | shares compounds with STAT1 act | NIH 3T3 STAT1-luciferase reporter, IFN-gamma potentiation, luminescence; 100% = IFN-gamma EC80 alone, no compound | activation (% of control), % at 5.7 µM | 1,200 tested, 97% active | AID 1262, 2008;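 active means activation above a set limit carried over from the earlier primary STAT1 screen, cut at about 140% in these data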
NFkB act = NF-kB reporter activators, TNF-alpha stimulated, counter-screen for STAT1 activator project, cell-based, HEK293T, luciferase luminescence; shares compounds with STAT1 act; 100% = TNF-alpha with vehicle only; activation (% of control), % at 5.7 µM; 1,200 tested, 43% active; AID 1306, 2008;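 active means activation above the mean of solvent-only control wells plus 3 SD, set per campaign, cut at about 130% in these data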;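 further: TNF-alpha given at a submaximal dose yielding about 80% of full reporter signal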
STAT3 act STAT1c = STAT3 reporter activation by STAT1 hits, confirmation, counter-screen for STAT1 activator project, U3A cells, luciferase, luminescence; shares compounds with STAT1 act; IL-6; cells lack STAT1; 100 = IL-6 alone, no compound effect; activation (% of control), % at 5.7 µM; 1,200 tested, 46% active; AID 1316, 2008;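 active means activation above the solvent-only control well mean plus 3 SD, set per plate batch, cut at about 110% in these data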;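 further: higher means more STAT3 reporter activation so hits are non-selective activators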
Each line names hits and unclear results; the compound was inactive in the other large screens (follow-up assays come after a bar, where shown). An excerpt weighted towards active compounds, which were near 4.1% of everything screened.

N#C/C(=C\c1ccc(N2CCOCC2)cc1)c1ccccc1	STAT1 act 174, APP 5'UTR act 208 | STAT1 act conf 226 | NFkB act 143 | STAT3 act STAT1c inactive
Cc1ccc(Nc2cc(C)nn2-c2nc(C)cc(=O)[nH]2)cc1	STAT1 act 232.2 | STAT1 act conf 181.3 | NFkB act 167.2 | STAT3 act STAT1c inactive
Cc1ccc(-c2nc3sc4c(c3c(=O)n2N)CCCC4)cc1	NF-kB neuron act 5.1, STAT1 act 178, APP 5'UTR act 143 | STAT1 act conf 224 | NFkB act 143 | STAT3 act STAT1c inactive
O=c1c2c(nc3cc(-c4ccc(Br)cc4)[nH]n13)CCCC2	STAT1 act 205, FLuc inh counter 58, APP 5'UTR act 174 | STAT1 act conf 281 | NFkB act 151 | STAT3 act STAT1c inactive
C(=N\N=C\c1ccccc1)/c1ccccc1	STAT1 act 158, FLuc inh counter 79 | STAT1 act conf 186 | NFkB act 145 | STAT3 act STAT1c inactive
COc1cccc(C(=O)Nc2ccccc2)c1	none
CSc1ncccc1-c1nc2ccccc2[nH]1	none
CC(=O)NC(=S)Nc1sc2c(c1C#N)CCCCC2	STAT1 act 167, FLuc inh counter 72 | STAT1 act conf 186 | NFkB act inactive | STAT3 act STAT1c inactive
C=CCSc1nnc2c(n1)[nH]c1c(C)cccc12	STAT1 act 154.2 | STAT1 act conf 176.0 | NFkB act inactive | STAT3 act STAT1c inactive
N#Cc1ccc(NCC(=O)Nc2ccc3c(c2)OCCO3)cc1	none
O=C(Nc1ccccc1)c1cnc2n(c1=O)CCS2	none
CCOC(=O)c1c(NC(=O)C(C)N2CCN(C(=O)c3ccco3)CC2)sc2c1CCCC2 (stereo not drawn)	none
Cc1nonc1C1CCCN1C(=O)c1cc(COc2ccc(F)cc2F)on1 (stereo not drawn)	STAT1 act 168.2 | STAT1 act conf 183.1 | NFkB act 136.7 | STAT3 act STAT1c inactive
COc1ccc(N/C=C/C(=O)c2ccc(C)cc2)c([N+](=O)[O-])c1	STAT1 act 153 (no result: NF-kB neuron act, FLuc inh counter, FLuc stim CS) | STAT1 act conf 218 | NFkB act inactive | STAT3 act STAT1c inactive
O=C(NC1CCCC1)C1CCCN1C(=O)Oc1ccccc1 (stereo not drawn)	none
O=c1c2c(nc3c(-c4cccc(Br)c4)c[nH]n13)CCCC2	none
COc1ccc(-c2cc(=NC(CC(C)C)C(=O)O)c3cc(C)ccc3o2)cc1 (stereo not drawn)	NF-kB neuron act 4.3, STAT1 act 156 | STAT1 act conf 144 | NFkB act 136 | STAT3 act STAT1c inactive
Cc1cccc2cc(CN(Cc3ccccc3)C(=O)N3CCOCC3)c3nnnn3c12	none (no result: NF-kB neuron act, FLuc inh counter, FLuc stim CS)
O=C(CN1C(=O)CC(c2ccccc2)S(=O)(=O)c2ccccc21)N1CCCC1 (stereo not drawn)	none
O=C1CC(/C=C/c2cccnc2)=Nc2ccccc2N1	none
COc1ccc(OCCN2C(=O)c3ccccc3C2=O)cc1	none
O=C(Nc1ccc2c(c1)OCCO2)c1cccs1	NF-kB neuron act 5.23, STAT1 act 152.9, FLuc inh counter 69.6, APP 5'UTR act 142.1 | STAT1 act conf 172.9 | NFkB act inactive | STAT3 act STAT1c inactive
COc1ccc(S(=O)(=O)N2CCCCC2)cc1NC(=O)CSc1ncnc2ccccc12	none
COc1cccc(-c2noc(-c3cccnc3)n2)c1	NF-kB neuron act 5.52, STAT1 act 158.7 | STAT1 act conf 188.1 | NFkB act inactive | STAT3 act STAT1c 121.3
Cc1ccc(Nc2nc(-c3ccncc3)cs2)cc1	STAT1 act 174.6 | STAT1 act conf 214.6 | NFkB act 137.0 | STAT3 act STAT1c 125.9
COC(=O)c1ccc(COc2ccccc2/C=C(\C#N)C(=O)Nc2ccc(C)cc2)cc1	STAT1 act 151.0 | STAT1 act conf 195.1 | NFkB act 135.3 | STAT3 act STAT1c inactive
CCCCn1cnc2c(sc3nc4c(cc32)CSC(C)(C)C4)c1=O	STAT1 act 152, APP 5'UTR act 166 | STAT1 act conf 208 | NFkB act 134 | STAT3 act STAT1c inactive
Cc1ccc2oc(-c3ccc(C)c(NC(=S)NC(=O)c4cccs4)c3)nc2c1	NF-kB neuron act 3.4, STAT1 act 154, APP 5'UTR act 222 | STAT1 act conf 145 | NFkB act inactive | STAT3 act STAT1c 132
CC(=O)Nc1nc2ccc(Br)cc2s1	STAT1 act 173.6 | STAT1 act conf 205.2 | NFkB act 141.3 | STAT3 act STAT1c 112.2
COc1ccc(Cn2cnc3c(N)c(C)c(C)cc32)cc1	none
COc1ccc(NC(=O)c2ccc(OC(F)F)cc2)cc1Cl	NF-kB neuron act 4.4, STAT1 act 166, FLuc inh counter 52 | STAT1 act conf 181 | NFkB act inactive | STAT3 act STAT1c inactive
Cc1occc1C(=O)Nc1cc(C(C)(C)C)on1	NF-kB neuron act 4.5, STAT1 act 152, APP 5'UTR act 148 | STAT1 act conf 191 | NFkB act inactive | STAT3 act STAT1c 122
CCOc1ccc(S(=O)(=O)NN=C2CCN(C(C)=O)CC2)cc1	none
Cc1ccccc1-c1nc(CN2CCC(C(=O)NCCCN3CC(C)CC(C)C3)CC2)c(C)o1 (stereo not drawn)	none
Fc1cccc(NCc2cn3ccccc3n2)c1	NF-kB neuron act 4.25, STAT1 act 169.4 | STAT1 act conf 193.6 | NFkB act inactive | STAT3 act STAT1c 112.6
CCNS(=O)(=O)c1ccc(OC)c(C(=O)NC2CCCCC2)c1	none
CCn1c(=N)c(C(=O)NC)cc2c(=O)n3cccc(C)c3nc21	none (no result: NF-kB neuron act, STAT1 act)
Cc1ccc(-n2ncc3c(N4CCN(c5ccccc5)CC4)ncnc32)c(C)c1	none
FC(F)(F)c1cnc2c(-c3ccccc3)n[nH]c2c1	STAT1 act 161.1 | STAT1 act conf 136.9 | NFkB act inactive | STAT3 act STAT1c inactive
CC(C)c1ccc(N=C2NN=C(c3cccs3)CS2)cc1	STAT1 act 153, FLuc inh counter 50, APP 5'UTR act 169 | STAT1 act conf 195 | NFkB act inactive | STAT3 act STAT1c 111
O=C(Nc1nccs1)c1ccc(Br)o1	none
